Screens from PubChem BioAssay.
NR2E3 ag-1 = inhibitors of NR2E3-RetCOR corepressor binding, primary screen, NR2E3 agonist project, biochemical, TR-FRET, GST-NR2E3, biotin-RetCOR | 1536-well | AID 2300, 2010 | hit rate 0.12% among 320,000 | inhibition of corepressor binding, % at 4.78 µM | Photoreceptor-specific nuclear receptor (Homo sapiens), Q9Y5X4;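 active = percent inhibition above the cutoff of mean plus 3 SD of all tested compounds, set per screening campaign, cut at about 20% in these data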
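Assay system: NR2E3–RetCOR corepressor complex. Quantity: 1.35 nM GST-NR2E3. Buffer or medium: pH 7.5 Tris-based buffer. Reagent: biotinylated RetCOR corepressor at 7 nM final. Schedule: 5 h at 4 °C. Detection: TR-FRET, emission read at 617 and 671 nm. Replicates: one well per compound, singlicate testing.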
NR2E3 ag-2 = NR2E3 agonists in two-hybrid cells, primary screen, cell-based, luminescence, CHO-S, Gal4-NCOR/VP16-NR2E3; Photoreceptor-specific nuclear receptor (Homo sapiens), Q9Y5X4; luciferase; inhibition of corepressor binding, % at 3.98 µM; hit rate 0.35% among 360,000; AID 602229, 2012;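 active = inhibition above the mean of all tested compounds plus 3 SD, cut at about 70% in these data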;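 note: higher means lower luciferase signal from less NR2E3 corepressor binding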
PP5 primary = PP5 phosphatase inhibitors, primary screen, biochemical, fluorescence. purified PP5c, OMFP substrate fluorescence. inhibition, % at 6.7 µM. hit rate 0.18% among 320,000. AID 1987, 2009;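 active = inhibition above the campaign's mean inhibition across all tested compounds plus 3 SD, cut at about 9.5% in these data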
PP1 inh = PP1-alpha phosphatase inhibitors, primary screen, counter-screen for PP5 inhibitor project, biochemical, fluorescence, OMFP substrate, single point | Serine/threonine-protein phosphatase PP1-alpha catalytic subunit (Homo sapiens), P62136 | inhibition, % at 6.7 µM | hit rate 0.9% among 320,000 | purified PP1alpha;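 active = inhibition above the mean inhibition of all tested compounds plus 3 SD, computed separately for each screening campaign, cut at about 15% in these data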
Target sequence (P62136 whole entry, looked up): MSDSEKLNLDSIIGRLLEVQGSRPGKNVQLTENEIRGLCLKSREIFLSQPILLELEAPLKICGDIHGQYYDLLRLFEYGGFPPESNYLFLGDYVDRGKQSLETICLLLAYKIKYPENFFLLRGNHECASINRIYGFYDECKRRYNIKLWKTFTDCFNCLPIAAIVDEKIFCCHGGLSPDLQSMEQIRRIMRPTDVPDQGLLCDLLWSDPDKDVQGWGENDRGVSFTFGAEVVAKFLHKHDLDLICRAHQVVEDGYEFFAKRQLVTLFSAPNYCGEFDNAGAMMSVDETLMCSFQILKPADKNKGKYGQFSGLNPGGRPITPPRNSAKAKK
PP1 confirm = PP1 phosphatase inhibitors, confirmation, biochemical, fluorescence, OMFP substrate, triplicate | purified PP1alpha | hit rate 52% among 1,900 | inhibition, % at 6.7 µM | AID 2358, 2010 | shares compounds with PP1 inh;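 active = mean PP1 inhibition above a set limit taken from the earlier primary screen, cut at about 15% in these data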
PP5 counter = PP5 phosphatase inhibition by PP1 hits, confirmation, counter-screen for PP1 inhibitor project, biochemical, fluorescence, triplicate | hit rate 4% among 1,900 | AID 2360, 2010 | purified PP5c, OMFP fluorescence | shares compounds with PP1 inh | inhibition, % at 6.7 µM;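 active = mean PP5 inhibition over triplicate wells above about 9.5% taken from the earlier PP1 screen, limit read from the data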
Of the large screens only hits and unclear results are named; the others gave an inactive call (follow-up assays come after a bar, where shown). Sampled rows, rich in hits. Any-hit rate of the full collection: about 1.3%.

COCCN1C[C@@H](CO)O[C@@H](n2cnc3c(NCC(C)C)ncnc32)C1	none (no result: NR2E3 ag-1, PP5 primary, PP1 inh)
Cc1cc(=O)[nH]c2nc3ccccc3n12	none (no result: NR2E3 ag-1, PP5 primary, PP1 inh)
CCN(c1ccccc1)S(=O)(=O)c1ccc(Cl)c(NC(=O)CNCc2ccccc2OC)c1	none (no result: NR2E3 ag-1, PP5 primary, PP1 inh)
Cc1ccc(S(=O)(=O)N2CCOCC2)cc1C(=O)Nc1nc(-c2ccccn2)cs1	none (no result: NR2E3 ag-1, PP5 primary, PP1 inh)
Cc1cc2ncn(S(=O)(=O)c3ccc(S(N)(=O)=O)cc3)c2cc1C	none (no result: NR2E3 ag-1, PP5 primary, PP1 inh)
CC1=C(C(=O)N(C(C)C)C(C)C)CC(CC(=O)NCc2cccc3ccccc23)C(=O)N1Cc1ccccc1 (centres undefined)	none (no result: NR2E3 ag-1, PP5 primary, PP1 inh)
NC(=O)CC(NC(=O)Cc1ccc(Br)cc1)c1ccc(NCCc2ccccc2F)c([N+](=O)[O-])c1 (centres undefined)	PP1 inh 24.1 | PP1 confirm 24.6 | PP5 counter inactive
O=C(CCC(=O)N1CCCCC1)Nc1nnc(C2CCCCC2)s1	none
CCOC1=C2[C@@H](CN(S(=O)(=O)c3ccc(C)cc3)[C@H]2c2cccc3ccccc23)[C@H]2C(=O)N(C3CCCCC3)C(=O)[C@H]2C1	none (no result: NR2E3 ag-1, PP5 primary, PP1 inh)
O=C(Nc1ccccc1F)C1CCCN1S(=O)(=O)c1ccc(Cl)cc1 (centres undefined)	none
C[C@H](CO)N1C[C@H](C)[C@@H](CN(C)C(=O)NC2CCCCC2)Oc2c(NC(=O)Nc3ccc(C(F)(F)F)cc3)cccc2C1=O	none (no result: NR2E3 ag-1, PP5 primary, PP1 inh)
NC(=O)CC(NC(=O)c1ccc(Br)cc1)c1ccc(NCc2ccc(F)cc2)c([N+](=O)[O-])c1 (centres undefined)	PP1 inh 18.7 | PP1 confirm 25.5 | PP5 counter inactive
Cn1c(=O)c(C(=O)Nc2ncccc2O)c(O)c2ccccc21	PP1 inh 27.6 | PP1 confirm 29.5 | PP5 counter inactive
O=C(Nc1nnc(C2=COCCO2)o1)c1ccc(Cc2ccccc2)cc1	PP1 inh 21.8 | PP1 confirm 19.9 | PP5 counter inactive
CC(C)N1C(=O)CSC1c1ccc(Br)cc1 (centres undefined)	PP1 inh 86.7 | PP1 confirm inactive | PP5 counter inactive
Cc1nnc(NC(=O)c2ccc(S(=O)(=O)N3CC(C)CC(C)C3)cc2)o1 (centres undefined)	PP1 inh 22.5 | PP1 confirm inactive | PP5 counter inactive
CCCC[C@@H]1C=C(C(=O)O)[C@H](c2ccc(CC)cc2)N1S(=O)(=O)c1ccc(C)cc1	none (no result: NR2E3 ag-1, PP5 primary, PP1 inh)
CCOC(=O)c1c(CSC(=N)N)n(-c2ccc(C)cc2)c2cc(Br)c(OC(C)=O)cc12	PP1 inh 20.4 | PP1 confirm inactive | PP5 counter inactive
COc1cccc(C(=O)N2CCC2(C)C(=O)O)c1 (centres undefined)	none (no result: NR2E3 ag-1, PP5 primary, PP1 inh)
CCC[C@@H](CN1CCC[C@H]1CN1C(N)=NC[C@H]1C(C)C)N1C[C@@H](Cc2ccccc2)N(CCCC2CCCC2)C1=N	none (no result: NR2E3 ag-1, PP5 primary, PP1 inh)
N#Cc1c(NC(=O)COC(=O)C2CC3C=CC2C3)oc(-c2ccccc2)c1-c1ccccc1 (centres undefined)	PP1 inh 19.0 | PP1 confirm inactive | PP5 counter inactive
COc1ccc(-c2n[nH]c(C)c2-c2ccc(Cl)cc2)c(O)c1	none
C=CCNC(=O)c1c(CS(=O)(=O)c2ccccc2)noc1C(=O)NCc1ccccc1	none
O=C(Nc1nc(-c2ccccn2)cs1)c1ccc(S(=O)(=O)N2CCCCC2)cc1	PP1 inh 29.4 (no result: NR2E3 ag-2) | PP1 confirm 26.8 | PP5 counter inactive
NC(=O)CC(NC(=O)Cc1cccc2ccccc12)c1ccc(NCCOc2ccccc2)c([N+](=O)[O-])c1 (centres undefined)	PP1 inh 23.1 | PP1 confirm 27.3 | PP5 counter inactive
CC1CCCN(S(=O)(=O)c2ccc(C(=O)Nc3nnc(C4=COCCO4)o3)cc2)C1 (centres undefined)	PP1 inh 19.2 | PP1 confirm inactive | PP5 counter inactive
CCOc1cc2c(C#N)c(N(CC)CC)nc(N)c2c(N)n1	none
O=C(c1cccc(C(F)(F)F)c1)N1CCC(O)(CS(=O)(=O)Cc2ccccc2)CC1	none
Cc1cccc(C)c1NC(=O)Cn1c(=O)c2cccn2c2ccccc21	none
O=C(Nc1nc(-c2ccccn2)cs1)c1cccc(S(=O)(=O)N2CCOCC2)c1	PP1 inh 29.9 | PP1 confirm 31.8 | PP5 counter inactive
COc1cc(/C=C2\SC(=Nc3ccccc3)N(CCc3c[nH]c4ccccc34)C2=O)ccc1OC(C)C(=O)O (centres undefined)	PP1 inh 17.8 | PP1 confirm inactive | PP5 counter inactive
COc1ccc(CCNc2ccc(C(CC(N)=O)NC(=O)Cc3ccc(Br)cc3)cc2[N+](=O)[O-])cc1 (centres undefined)	PP1 inh 17.7 | PP1 confirm 26.0 | PP5 counter inactive
NC(=O)CC(NC(=O)Cc1ccc(Br)cc1)c1ccc(NCCc2ccc(F)cc2)c([N+](=O)[O-])c1 (centres undefined)	PP1 inh 18.3 | PP1 confirm 25.2 | PP5 counter inactive
N#C/C(=C(/O)c1ccc(Cl)c([N+](=O)[O-])c1)c1nc2ccccc2[nH]1	PP1 inh 19.9 | PP1 confirm inactive | PP5 counter inactive
Cc1ccc(Oc2nnc(-c3ccc(C)cc3)c3ccccc23)cc1	PP1 inh 40.7 | PP1 confirm inactive | PP5 counter inactive
Cc1nnc(NC(=O)c2ccc(S(=O)(=O)N3CCc4ccccc4C3)cc2)o1	PP1 inh 24.1 | PP1 confirm 21.1 | PP5 counter inactive
COc1ccc(CCNc2ccc(C(CC(N)=O)NC(=O)c3ccc(Br)cc3)cc2[N+](=O)[O-])cc1 (centres undefined)	PP1 inh 17.6 | PP1 confirm 24.6 | PP5 counter inactive
CCOC(=O)Nc1ccc2c(COC(=O)C(NS(=O)(=O)c3ccc(Cl)cc3)C(C)O)cc(=O)oc2c1 (centres undefined)	none (no result: NR2E3 ag-1, PP5 primary, PP1 inh)
NC(=O)CC(NC(=O)Cc1cccc2ccccc12)c1ccc(NC2CCCCC2)c([N+](=O)[O-])c1 (centres undefined)	PP1 inh 19.7 | PP1 confirm 24.1 | PP5 counter inactive
COc1ccc(OC)c(/C=C/c2ccc3cccc(O)c3n2)c1	PP1 inh 18.7 | PP1 confirm 18.3 | PP5 counter inactive
O=C(CN1C(=O)c2ccccc2C1=O)Nc1cccc(Cl)c1	none
N#C/C(=C(/O)c1ccc([N+](=O)[O-])cc1)c1nc2ccccc2[nH]1	none
CCCC(=O)Oc1ccccc1C1SCc2cc(C)c(C)cc2CS1	PP1 inh 22.3 | PP1 confirm inactive | PP5 counter inactive
CCCCCCCCCCCCCCCCn1cc[n+](C)c1	PP1 inh 24.8 | PP1 confirm inactive | PP5 counter inactive
